Drawing on ChEMBL document CHEMBL1152305, “Synthesis and ribonucleotide reductase inhibitory activity of thiosemicarbazones” (Bioorg Med Chem Lett, 2008), this text covers IC50 for 21 compounds.

A word on the IC50: it is the midpoint of a concentration-inhibition curve.

The nature of the test: Inhibition of human recombinant ribonucleotide reductase expressed in BL21 (DE3) bacteria assessed as conversion of [3H]CDP to [3H]dCDP. The gist of the method: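 Recombinant human hRRM1 and hRRM2 subunits (BL21(DE3) expression, Ni(II) affinity purified) preincubated together with compound at room temperature 30 min, 1% v/v DMSO final. Phosphodiesterase dephosphorylation, HPLC radio-flow separation of cytidine/deoxycytidine. IC50 from nonlinear fit versus DMSO control; three tests in duplicate.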
As for `COc1cc(/C=N/NC(=S)Nc2ccccc2)ccc1O`, the IC50 is greater than 500 µM.
For `Oc1ccc(/C=N/NC(=S)Nc2ccc(Cl)cc2)cc1`, the IC50 amounted to 287 µM.
Then `Oc1ccc(/C=N/NC(=S)Nc2ccc(O)cc2)cc1`, with 43.3 µM; and `Oc1ccc(/C=N/NC(=S)Nc2ccccc2)cc1`, with 242 µM.
Then `S=C(N/N=C/c1ccco1)Nc1ccc(Cl)cc1`, with greater than 500 µM; and `COc1cc(/C=N/NC(=S)Nc2ccc(Cl)cc2)ccc1O`, with greater than 500 µM; and `Oc1ccccc1/C=N/NC(=S)Nc1ccc(Cl)cc1`, with greater than 500 µM.
With `Cc1ccccc1NC(=S)N/N=C/c1ccc(O)cc1`, the IC50 was 36.5 µM.
With `Oc1ccc(/C=N/NC(=S)Nc2ccccc2Cl)cc1`, the IC50 was 46.8 µM.
Then `Cc1cccc(NC(=S)N/N=C/c2ccc(O)cc2)c1`, with 30.4 µM; and `O=[N+]([O-])c1ccccc1NC(=S)N/N=C/c1ccc(O)cc1`, with 39.3 µM; and `O=[N+]([O-])c1ccc(NC(=S)N/N=C/c2ccc(O)cc2)cc1`, with 45.1 µM.
Turning to `Oc1ccc(/C=N/NC(=S)Nc2cccc(Cl)c2)cc1`, the IC50 turned out to be 29.3 µM.
Next, `Oc1ccccc1/C=N/NC(=S)Nc1ccccc1`: greater than 500 µM.
Then `Oc1ccc(/C=N/NC(=S)Nc2ccccc2O)cc1`, with 29.3 µM; and `Oc1ccc(/C=N/NC(=S)Nc2cccc(O)c2)cc1`, with 28.6 µM; and `S=C(N/N=C/c1cccs1)Nc1ccc(Cl)cc1`, with greater than 500 µM.
Next, `Cc1ccc(NC(=S)N/N=C/c2ccc(O)cc2)cc1`: 14.2 µM.
Turning to `COc1ccccc1NC(=S)N/N=C/c1ccc(O)cc1`, the IC50 was found to be 41.6 µM.
On to `NC(=O)NO` [HYDROXYUREA], for which the IC50 came to 148 µM.
For `NC(=S)N/N=C/c1ncccc1N` [TRIAPINE], the IC50 worked out at 2.25 µM.
